Assay results from ChEMBL document CHEMBL4715813, “Allicin-inspired pyridyl disulfides as antimicrobial agents for multidrug-resistant Staphylococcus aureus” (Eur J Med Chem, 2018).

Assays:
[1] = tested on: Staphylococcus aureus; assay: Antibacterial activity against hospital acquired methicillin-resistant Staphylococcus aureus ATCC 43300 assessed as zone of inhibition by disc diffusion method; assay type: functional
[2] = tested on: Staphylococcus aureus; assay: Ratio of MBC to MIC against methicillin-susceptible Staphylococcus aureus ATCC 25923; assay type: functional
Method in brief: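 For MBC, 5 μL from each well was spotted on agar and incubated overnight; MBC is the lowest concentration with no visible growth. Ratio taken as MBC over MIC.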

CCCCCCCCSSc1ccccn1
diameter of the inhibition zone (DIZ) [1]: 38 mm | Ratio [2]: >4
